Results published in ChEMBL document CHEMBL1131142 (J Med Chem, 1998).
Activity calls are given as the source filed them. No cut-off for these calls is given here.

Assays:
[1] = molecular target: Aldo-keto reductase family 1 member B1 (Sus scrofa, UniProt P80276); assay: In vitro inhibitory activity against aldose reductase in porcine lens.
Procedure, shortened: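 Partially purified porcine lens AR: lens homogenate in 250 mM phosphate pH 7.4 with 2 mM mercaptoethanol, 20000g supernatant, 40-60% ammonium sulfate cut. Assay mix: 100 mM phosphate pH 6.5, 0.2 mM NADPH, 1.5 mM DL-glyceraldehyde, 0.4 M Li2SO4, 7.0 mU/mL enzyme; 37 °C; A340 decrease over 1 min. IC50 read graphically from log concentration-inhibition curve.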

[2] = test system: Rattus norvegicus; assay: Tested in vivo for inhibition of sorbital accumulation in the sciatic nerve of streptozotocin- induced diabetic rat; % Inhibition at 100 mg/kg; type: functional
[3] = species: Rattus norvegicus; assay: Dose required for inhibition of sorbital accumulation in the sciatic nerve of streptozotocin- induced diabetic rat.; type: functional
Procedure, shortened: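 Oral dosing of streptozotocin-diabetic rats once daily for 5 days; sciatic nerve taken 4 h after final dose. Nerve sorbitol assayed fluorometrically via sorbitol dehydrogenase-generated NADH (ex 365/em 430 nm).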

[4] = test system: Rattus norvegicus; assay: Tested in vivo for inhibition of sorbital accumulation in the sciatic nerve of streptozotocin- induced diabetic rat; % Inhibition at 30 mg/kg; type: functional
[5] = test system: Rattus norvegicus; assay: Compound tested in vivo for inhibition of sorbital accumulation in the sciatic nerve of streptozotocin- induced diabetic rat; % Inhibition at 1 mg/Kg; type: functional
[6] = test system: Rattus norvegicus; assay: Tested in vivo for inhibition of sorbital accumulation in the sciatic nerve of streptozotocin- induced diabetic rat;NS=No significant inhibition at 100 mg/kg; type: functional, organism-based; set-up: dose 100 mg/kg
[7] = test system: Rattus norvegicus; assay: Compound tested in vivo for inhibition of sorbital accumulation in the sciatic nerve of streptozotocin- induced diabetic rat; No significant inhibition at 30 mg/kg; type: functional, organism-based; set-up: dose 30 mg/kg
[8] = test system: Rattus norvegicus; assay: Compound tested in vivo for inhibition of sorbital accumulation in the sciatic nerve of streptozotocin- induced diabetic rat; No significant inhibition at 100 mg/kg; type: functional, organism-based; set-up: dose 100 mg/kg
[9] = test system: Rattus norvegicus; assay: Compound tested in vivo for inhibition of sorbital accumulation in the sciatic nerve of streptozotocin- induced diabetic rat at 100 mg/kg; type: functional
[10] = test system: Rattus norvegicus; assay: Compound tested in vivo for inhibition of sorbital accumulation in the sciatic nerve of streptozotocin- induced diabetic rat; No significant inhibition at 1 mg/kg; type: functional, organism-based; set-up: dose 1 mg/kg
[11] = test system: Rattus norvegicus; assay: Compound tested for inhibition of sorbital accumulation in the sciatic nerve of streptozotocin- induced diabetic rat; % Inhibition at 1 mg/kg; type: functional

CN1C(=O)c2cccn2C(CC(=O)O)C1=O (configuration not stated)
IC50 [1]: > 10000 nM | inhibition in vivo at 100 mg/kg [2]: 12.8%

O=C1CC2(C(=O)N1)C(=O)N(Cc1ccc([N+](=O)[O-])cc1)C(=O)c1cccn12 (configuration not stated)
ED50 [3]: 10.8 mg/kg/day | inhibition in vivo at 30 mg/kg [4]: 102%

O=C1CC2(C(=O)N1)C(=O)N(Cc1ccc(F)cc1)C(=O)c1cccn12 (configuration not stated)
inhibition in vivo at 30 mg/kg [4]: 58.8%

CC(=O)c1cc2n(c1)C1(CC(=O)NC1=O)C(=O)N(Cc1ccc(Br)cc1F)C2=O (configuration not stated)
IC50 [1]: 210 nM | inhibition in vivo at 1 mg/kg [5]: 26.6%

Cc1ccc(CN2C(=O)c3cccn3C3(CC(=O)NC3=O)C2=O)cc1 (configuration not stated)
inhibition in vivo at 30 mg/kg [4]: 65.8%

O=C(O)CC1C(=O)N(Cc2ccc(Br)cc2F)C(=O)c2cccn21 (configuration not stated)
inhibition [6]: inactive | IC50 [1]: 165 nM

O=C1CC2(C(=O)N1)C(=O)N(Cc1cccc(Br)c1)C(=O)c1cccn12 (configuration not stated)
inhibition in vivo at 30 mg/kg [4]: 102%

COc1ccc2c(C(=S)N(C)CC(=O)O)cccc2c1C(F)(F)F [TOLRESTAT]
IC50 [1]: 15 nM | ED50 [3]: 26.7 mg/kg/day

COc1ccc(CN2C(=O)c3cccn3C3(CC(=O)NC3=O)C2=O)cc1 (configuration not stated)
inhibition in vivo at 30 mg/kg [4]: 46.7%

O=C1CC2(C(=O)N1)C(=O)N(Cc1ccccc1)C(=O)c1cccn12 (configuration not stated)
inhibition in vivo at 30 mg/kg [4]: 69.1%

COc1ccc(CN2C(=O)c3cccn3C3(CC(=O)NC3=O)C2=O)cc1OC (configuration not stated)
inhibition [7]: inactive

O=C(O)CC1C(=O)N(Cc2ccc(Cl)c(Cl)c2)C(=O)c2cccn21 (configuration not stated)
IC50 [1]: 131 nM | inhibition [8]: inactive

O=C1CC2(C(=O)N1)C(=O)N(Cc1ccc(Br)cc1F)C(=O)c1ccc(Cl)n12 (configuration not stated)
inhibition in vivo at 1 mg/kg [5]: 20.2%

O=C1CC2(C(=O)N1)C(=O)N(Cc1ccc(Br)cc1)C(=O)c1cccn12 (configuration not stated)
ED50 [3]: 0.48 mg/kg/day | inhibition in vivo at 30 mg/kg [4]: 108%

O=C1CC2(C(=O)N1)C(=O)N(Cc1ccc(C(F)(F)F)cc1)C(=O)c1cccn12 (configuration not stated)
inhibition in vivo at 30 mg/kg [4]: 88.4%

O=C1CC2(C(=O)N1)C(=O)N(Cc1ccc(Cl)c(Cl)c1)C(=O)c1cccn12 (configuration not stated)
ED50 [3]: 0.6 mg/kg/day | inhibition in vivo at 30 mg/kg [4]: 112%

CN1C(=O)c2cccn2C(CCC(=O)O)C1=O (configuration not stated)
inhibition [6]: inactive | IC50 [1]: > 10000 nM

O=C(O)Cc1nn(Cc2ccc(Br)cc2F)c(=O)c2ccccc12 [PONALRESTAT]
IC50 [1]: 21 nM | ED50 [3]: 11 mg/kg/day

O=C1CC2(C(=O)N1)C(=O)N(Cc1ccc(Br)cc1F)C(=O)c1cc(Cl)cn12 (configuration not stated)
inhibition in vivo at 1 mg/kg [5]: 23%

COc1ccc(CN2C(=O)c3cccn3C3(CC(=O)NC3=O)C2=O)c(OC)c1 (configuration not stated)
IC50 [1]: 350 nM | inhibition [7]: inactive

O=C(O)CCC1C(=O)N(Cc2ccc(Cl)c(Cl)c2)C(=O)c2cccn21 (configuration not stated)
IC50 [1]: 132 nM | inhibition in vivo at 100 mg/kg [9]: 17.2%

O=C1CC2(C(=O)N1)C(=O)N(Cc1ccc(F)cc1F)C(=O)c1cccn12 (configuration not stated)
ED50 [3]: 5.4 mg/kg/day | inhibition in vivo at 30 mg/kg [4]: 98%

CC(C)N1C(=O)c2cccn2C(CC(=O)O)C1=O (configuration not stated)
IC50 [1]: > 10000 nM | inhibition in vivo at 100 mg/kg [2]: 12.9%

O=C1CC2(C(=O)N1)C(=O)N(Cc1ccccc1Br)C(=O)c1cccn12 (configuration not stated)
inhibition in vivo at 30 mg/kg [4]: 82.6%

O=C(O)CC1C(=O)NC(=O)c2cccn21 (configuration not stated)
IC50 [1]: > 10000 nM | inhibition in vivo at 100 mg/kg [2]: 12.5%

O=C1CC2(C(=O)N1)C(=O)N(Cc1ccccc1Cl)C(=O)c1cccn12 (configuration not stated)
IC50 [1]: 37 nM | ED50 [3]: 5.8 mg/kg/day | inhibition in vivo at 30 mg/kg [4]: 97%

O=C1C[C@]2(C(=O)N1)C(=O)N(Cc1ccc(Br)cc1F)C(=O)c1cccn12
IC50 [1]: 190 nM | ED50 [3]: > 100 mg/kg/day

O=C1CC2(C(=O)N1)C(=O)N(Cc1cccc(Cl)c1)C(=O)c1cccn12 (configuration not stated)
IC50 [1]: 35 nM | ED50 [3]: 3.8 mg/kg/day | inhibition in vivo at 30 mg/kg [4]: 99.4%

CN(CC(=O)O)C(=O)c1ccc[nH]1
IC50 [1]: 5000 nM | inhibition in vivo at 100 mg/kg [2]: 23.7%

O=C1CC2(C(=O)N1)C(=O)N(Cc1ccc(Br)cc1F)C(=O)c1ccc(Br)n12 (configuration not stated)
inhibition [10]: inactive

O=C(O)CCC1C(=O)NC(=O)c2cccn21 (configuration not stated)
inhibition [6]: inactive | IC50 [1]: > 10000 nM

O=C1C[C@@]2(C(=O)N1)C(=O)N(Cc1ccc(Br)cc1F)C(=O)c1cccn12
IC50 [1]: 15 nM | ED50 [3]: 0.18 mg/kg/day

O=C1CC2(C(=O)N1)C(=O)N(Cc1ccc(Cl)cc1)C(=O)c1cccn12 (configuration not stated)
IC50 [1]: 38 nM | ED50 [3]: 1.5 mg/kg/day | inhibition in vivo at 30 mg/kg [4]: 105%

CN1C(=O)c2cccn2C2(CC(=O)NC2=O)C1=O (configuration not stated)
IC50 [1]: 280 nM | inhibition in vivo at 30 mg/kg [4]: 51.2%

O=C1CC2(C(=O)N1)C(=O)N(Cc1ccc(Cl)cc1F)C(=O)c1cccn12 (configuration not stated)
ED50 [3]: 0.74 mg/kg/day | inhibition in vivo at 30 mg/kg [4]: 110%

Nc1ccc(CN2C(=O)c3cccn3C3(CC(=O)NC3=O)C2=O)cc1 (configuration not stated)
IC50 [1]: 140 nM | inhibition in vivo at 30 mg/kg [4]: 33.4%

O=C1CC2(C(=O)N1)C(=O)N(c1ccccc1)C(=O)c1cccn12 (configuration not stated)
IC50 [1]: 200 nM | inhibition in vivo at 30 mg/kg [4]: 27.2%

O=C1CC2(C(=O)N1)C(=O)N(Cc1ccccc1F)C(=O)c1cccn12 (configuration not stated)
ED50 [3]: 1.3 mg/kg/day | inhibition in vivo at 30 mg/kg [4]: 98%

COC(=O)CN(C)C(=O)c1ccc[nH]1
IC50 [1]: > 10000 nM | inhibition in vivo at 100 mg/kg [2]: 38%

O=C1CC2(C(=O)N1)C(=O)N(Cc1ccc(Br)cc1F)C(=O)c1cc(Br)c(Br)n12 (configuration not stated)
IC50 [1]: 52 nM | inhibition [10]: inactive

CC(C)N1C(=O)c2cccn2C(CCC(=O)O)C1=O (configuration not stated)
inhibition [6]: inactive | IC50 [1]: > 10000 nM

CN1CC(=O)n2cccc2C1=O
IC50 [1]: 7500 nM | inhibition in vivo at 100 mg/kg [2]: 55.7%

O=C(O)CCC1C(=O)N(Cc2ccc(Br)cc2F)C(=O)c2cccn21 (configuration not stated)
inhibition [6]: inactive | IC50 [1]: 803 nM

O=C1CC2(C(=O)N1)C(=O)NC(=O)c1cccn12 (configuration not stated)
IC50 [1]: 630 nM | inhibition in vivo at 30 mg/kg [4]: 33.2%

O=C1CC2(C(=O)N1)C(=O)N(Cc1ccc(Br)cc1F)C(=O)c1cc(Br)cn12 (configuration not stated)
inhibition in vivo at 1 mg/kg [5]: 28.8%

O=C1CC2(C(=O)N1)C(=O)N(CCc1ccccc1)C(=O)c1cccn12 (configuration not stated)
IC50 [1]: 270 nM | inhibition in vivo at 30 mg/kg [4]: 15.3%

O=C1CC2(C(=O)N1)C(=O)N(Cc1ccc(Br)cc1F)C(=O)c1cccn12 (configuration not stated)
IC50 [1]: 45 nM | inhibition in vivo at 1 mg/kg [11]: 105% | ED50 [3]: 0.3 mg/kg/day | inhibition in vivo at 30 mg/kg [4]: 115%
